Assay results from ChEMBL document CHEMBL3112476, “Inhibition of IκB kinase-β and IκB kinase-α by heterocyclic adamantyl arotinoids” (Bioorg Med Chem, 2014).

Assays:
[1] = target: T1, Retinoic acid receptor RXR-alpha (Homo sapiens) (UniProt P19793); experiment: Agonist activity at recombinant GST-tagged RXRalpha LBD (unknown origin) assessed as induction of biotinylated SRC-1-676-700 coactivator recruitment after 4 hrs by TR-FRET assay
T1 sequence (whole entry): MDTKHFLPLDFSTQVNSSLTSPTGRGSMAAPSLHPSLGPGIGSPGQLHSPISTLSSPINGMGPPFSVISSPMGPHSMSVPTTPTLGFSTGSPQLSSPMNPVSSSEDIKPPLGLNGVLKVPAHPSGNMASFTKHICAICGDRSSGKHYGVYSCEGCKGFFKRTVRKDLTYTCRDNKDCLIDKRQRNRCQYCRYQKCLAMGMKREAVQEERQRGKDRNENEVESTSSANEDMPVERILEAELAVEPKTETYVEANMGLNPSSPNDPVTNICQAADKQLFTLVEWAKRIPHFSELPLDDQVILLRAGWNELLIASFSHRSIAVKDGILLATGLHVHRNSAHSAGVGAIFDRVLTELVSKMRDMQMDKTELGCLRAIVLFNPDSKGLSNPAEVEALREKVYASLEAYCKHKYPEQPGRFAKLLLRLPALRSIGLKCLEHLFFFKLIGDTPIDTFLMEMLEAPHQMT
Procedure, shortened: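 5 nM GST-RXRα LBD was incubated with 150 nM biotin-SRC-1 676-700 peptide at room temperature in binding buffer (25 mM Hepes pH 7.4, 100 mM NaCl, 0.025% BSA, 5% glycerol, 0.005% Tween-20, 2.5 mM DTT; ≤1% DMSO). Detection used 2 nM Eu-anti-GST plus 37.5 nM streptavidin-allophycocyanin. The 665/615 nm ratio was read at 4 h and expressed as Delta F% versus no-receptor control.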

[2] = target: T1, Retinoic acid receptor RXR-alpha (Homo sapiens); experiment: Agonist activity at recombinant GST-tagged RXRalpha LBD (unknown origin) assessed as induction of fluorescein labeled D22 coactivator recruitment after 4 hrs by TR-FRET assay
Procedure, shortened: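 5 nM GST-RXRα LBD was incubated with 150 nM fluorescein-D22 peptide at room temperature in Hepes pH 7.4 binding buffer (≤1% DMSO), with 2 nM Tb-anti-GST antibody. The 520/495 nm TR-FRET ratio was read after 4 h and reported as Delta F% relative to samples lacking receptor.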

[3] = target: T1, Retinoic acid receptor RXR-alpha (Homo sapiens); experiment: Agonist activity at Gal4-fused RXRalpha (unknown origin) transfected in HEK293 cells assessed as induction of transcriptional activity at 4 uM after 24 hrs by luciferase/beta-galactosidase reporter gene assay relative to CD3254; type: cell-based
Procedure, shortened: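 Gal4-RARα or Gal4-RXRα (10 ng) plus 2 ng β-galactosidase vector, calcium phosphate transfection into HEK-293 cells carrying a 5×UAS luciferase reporter. After 16 h, cells were washed and given 5% charcoal-treated FBS medium, then rested 2 h. Stimulation was with 4 µM compound or 0.1% DMSO; controls were 1 µM atRA (RARα) or 1 µM CD3254 (RXRα). Harvest was at 6 h (RARα) or 24 h (RXRα). Luciferase/β-gal ratio was expressed as fold over unstimulated cells. Data: 2 experiments, triplicate.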

| Activity [1] | Activity [2] | max activation [3] | SMILES |
| --- | --- | --- | --- |
| Dose-dependent effect | Dose-dependent effect | – | COCCOCOc1cc(C)c(-c2ccc(CC(=O)O)cc2Cl)cc1C12CC3CC(CC(C3)C1)C2 |
| Dose-dependent effect | Dose-dependent effect | – | COCCOCOc1cc(C)c(-c2ccc(/C=C/C(=O)O)cc2Cl)cc1C12CC3CC(CC(C3)C1)C2 |
| Dose-dependent effect | Dose-dependent effect | – | COCCOCOc1cc(C)c(-c2ccc3cc(C(=O)O)ccc3c2Cl)cc1C12CC3CC(CC(C3)C1)C2 |
| Dose-dependent effect | Dose-dependent effect | – | Cc1cc(O)c(C23CC4CC(CC(C4)C2)C3)cc1-c1ccc(/C=C/C(=O)O)cc1Cl |
| – | – | 21% | COCCOCOc1ccc(-c2ncc(-c3ccc(C(=O)O)cc3)s2)cc1C12CC3CC(CC(C3)C1)C2 |
